From ChEMBL document CHEMBL1817562, “Docking and SAR studies of D- and L-isofagomine isomers as human β-glucocerebrosidase inhibitors” (Bioorg Med Chem, 2011)

Tests used:
Coffea = test: Inhibition of coffee beans alpha-galactosidase assessed as production of p-nitrophenol at 1000 uM by spectrophotometry
Summary of the method: (§1)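 p-Nitrophenyl glycoside matched to each enzyme, 2 mM, with enzyme at that enzyme's optimum pH: Penicillium decumbens α-L-rhamnosidase pH 4.0, bovine liver β-galactosidase pH 6.8, coffee bean α-galactosidase pH 6.5, jack bean α-mannosidase pH 4.5, snail β-mannosidase pH 4.5. Stopped with 400 mM Na2CO3; released p-nitrophenol read at 400 nm.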

[1] = molecular target: Lactase/phlorizin hydrolase (Rattus norvegicus, UniProt Q02401); test: Inhibition of rat intestinal lactase assessed as production of p-nitrophenol by spectrophotometry
Chain of Lactase/phlorizin hydrolase (Q02401 868-1928 limits assumed): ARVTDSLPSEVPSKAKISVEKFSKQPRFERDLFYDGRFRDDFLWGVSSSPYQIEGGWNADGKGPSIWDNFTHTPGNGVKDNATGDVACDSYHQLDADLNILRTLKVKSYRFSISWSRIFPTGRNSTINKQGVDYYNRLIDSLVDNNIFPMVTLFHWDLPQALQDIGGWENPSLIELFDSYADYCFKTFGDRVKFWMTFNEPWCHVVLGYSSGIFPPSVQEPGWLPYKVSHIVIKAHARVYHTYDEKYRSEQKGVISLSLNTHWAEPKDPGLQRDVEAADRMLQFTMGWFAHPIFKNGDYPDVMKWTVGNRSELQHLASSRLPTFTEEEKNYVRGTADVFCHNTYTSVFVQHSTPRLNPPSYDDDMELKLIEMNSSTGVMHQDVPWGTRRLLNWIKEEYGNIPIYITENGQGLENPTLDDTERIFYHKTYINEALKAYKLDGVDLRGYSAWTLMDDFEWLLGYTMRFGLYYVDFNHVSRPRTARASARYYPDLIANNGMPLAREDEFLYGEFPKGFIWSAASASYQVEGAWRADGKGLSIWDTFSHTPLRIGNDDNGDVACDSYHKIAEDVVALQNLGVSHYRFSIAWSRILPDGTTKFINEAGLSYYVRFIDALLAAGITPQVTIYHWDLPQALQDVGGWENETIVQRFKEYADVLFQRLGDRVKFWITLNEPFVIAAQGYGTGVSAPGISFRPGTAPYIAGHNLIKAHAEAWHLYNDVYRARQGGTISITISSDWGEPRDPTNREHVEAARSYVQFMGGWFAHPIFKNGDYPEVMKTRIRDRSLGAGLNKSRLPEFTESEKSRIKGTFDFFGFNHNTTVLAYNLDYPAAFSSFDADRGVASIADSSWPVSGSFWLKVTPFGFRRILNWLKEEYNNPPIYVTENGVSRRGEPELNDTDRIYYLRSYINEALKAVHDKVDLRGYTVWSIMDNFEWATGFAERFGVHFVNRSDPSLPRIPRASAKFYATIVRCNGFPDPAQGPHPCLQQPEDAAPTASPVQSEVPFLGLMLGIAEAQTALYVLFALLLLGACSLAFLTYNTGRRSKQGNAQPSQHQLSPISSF

Canavalia ensiformis = test: Inhibition of jack beans alpha-mannosidase assessed as production of p-nitrophenol at 1000 uM by spectrophotometry; summary of the method: as §1
Helix pomatia = test: Inhibition of snail beta-mannosidase assessed as production of p-nitrophenol at 1000 uM by spectrophotometry; summary of the method: as §1
Penicillium decumbens = test: Inhibition of Penicillium decumbens alpha-L-rhamnosidase assessed as production of p-nitrophenol at 1000 uM by spectrophotometry; summary of the method: as §1
[2] = Inhibition of rat intestinal maltase assessed as production of D-glucose using maltose as substrate after 10 to 30 mins by spectrophotometry
Summary of the method: (§2)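 Enzymes were rice α-glucosidase at pH 5.0 and rat small-intestine brush border membranes (Kessler method) at pH 5.8. Each reaction contained 25 mM maltose and enzyme and was incubated 10–30 min at 37 °C. Reactions were stopped by heating at 100 °C for 3 min, then centrifuged. Released D-glucose was measured with a glucose test reagent by absorbance at 505 nm.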

[3] = molecular target: T1, Sucrase-isomaltase, intestinal (Rattus norvegicus, UniProt P23739); test: Inhibition of rat intestinal isomaltase assessed as production of p-nitrophenol at by spectrophotometry
T1 sequence (P23739 1-1013 limits assumed): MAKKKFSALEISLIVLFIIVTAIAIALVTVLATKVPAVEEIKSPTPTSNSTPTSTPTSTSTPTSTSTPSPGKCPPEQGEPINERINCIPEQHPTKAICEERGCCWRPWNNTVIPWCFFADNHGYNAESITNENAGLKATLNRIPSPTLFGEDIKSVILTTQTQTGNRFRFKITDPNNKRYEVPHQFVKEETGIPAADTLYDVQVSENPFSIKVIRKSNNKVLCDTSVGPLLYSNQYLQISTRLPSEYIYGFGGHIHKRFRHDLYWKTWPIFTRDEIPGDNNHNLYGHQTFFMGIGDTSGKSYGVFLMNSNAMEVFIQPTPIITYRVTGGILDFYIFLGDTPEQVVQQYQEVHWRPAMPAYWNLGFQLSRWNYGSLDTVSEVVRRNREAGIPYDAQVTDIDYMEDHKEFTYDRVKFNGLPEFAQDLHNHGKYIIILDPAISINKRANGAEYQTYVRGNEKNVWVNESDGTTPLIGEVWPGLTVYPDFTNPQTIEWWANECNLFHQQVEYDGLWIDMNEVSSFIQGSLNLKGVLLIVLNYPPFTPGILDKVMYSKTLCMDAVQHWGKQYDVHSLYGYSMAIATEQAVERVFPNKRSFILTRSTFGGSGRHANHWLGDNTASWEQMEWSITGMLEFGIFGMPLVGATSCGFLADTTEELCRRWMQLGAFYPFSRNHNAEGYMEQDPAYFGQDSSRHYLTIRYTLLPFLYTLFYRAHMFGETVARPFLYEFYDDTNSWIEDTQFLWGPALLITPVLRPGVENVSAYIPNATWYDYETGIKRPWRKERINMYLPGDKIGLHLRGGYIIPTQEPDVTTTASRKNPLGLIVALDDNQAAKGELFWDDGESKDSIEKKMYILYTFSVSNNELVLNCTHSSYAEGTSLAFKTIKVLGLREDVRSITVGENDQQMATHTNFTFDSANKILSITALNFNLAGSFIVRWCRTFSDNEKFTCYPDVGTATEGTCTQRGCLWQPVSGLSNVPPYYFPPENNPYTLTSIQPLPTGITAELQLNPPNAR
T1 sequence (P23739 1014-1841 limits assumed): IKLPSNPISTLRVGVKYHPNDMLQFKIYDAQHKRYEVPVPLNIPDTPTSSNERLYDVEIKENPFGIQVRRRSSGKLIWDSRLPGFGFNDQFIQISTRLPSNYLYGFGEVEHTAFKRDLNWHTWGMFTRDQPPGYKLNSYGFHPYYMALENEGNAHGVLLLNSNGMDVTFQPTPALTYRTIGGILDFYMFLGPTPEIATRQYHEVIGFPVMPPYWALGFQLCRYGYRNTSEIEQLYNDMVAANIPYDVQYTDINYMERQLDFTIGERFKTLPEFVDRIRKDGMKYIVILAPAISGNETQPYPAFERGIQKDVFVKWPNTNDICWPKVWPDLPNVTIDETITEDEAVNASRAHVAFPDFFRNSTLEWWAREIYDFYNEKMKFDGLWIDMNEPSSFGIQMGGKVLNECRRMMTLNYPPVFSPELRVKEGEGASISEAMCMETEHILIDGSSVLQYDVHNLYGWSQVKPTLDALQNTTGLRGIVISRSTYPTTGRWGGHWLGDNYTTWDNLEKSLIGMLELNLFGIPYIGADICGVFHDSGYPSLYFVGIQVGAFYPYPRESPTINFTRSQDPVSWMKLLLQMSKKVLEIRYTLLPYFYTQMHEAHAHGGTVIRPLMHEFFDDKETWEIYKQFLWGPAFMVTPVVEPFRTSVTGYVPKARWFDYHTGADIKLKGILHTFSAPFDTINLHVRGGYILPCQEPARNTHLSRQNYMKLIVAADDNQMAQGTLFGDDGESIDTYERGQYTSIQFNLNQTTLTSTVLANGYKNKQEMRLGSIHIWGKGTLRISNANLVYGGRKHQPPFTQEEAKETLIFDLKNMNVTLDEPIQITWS

[4] = Inhibition of rat intestinal cellobiase assessed as production of p-nitrophenol by spectrophotometry
Beta-galactosidase = molecular target: T2, Beta-galactosidase (Bos taurus, UniProt Q58D55); test: Inhibition of bovine liver beta-galactosidase assessed as production of p-nitrophenol by spectrophotometry
T2 sequence (Q58D55 whole entry): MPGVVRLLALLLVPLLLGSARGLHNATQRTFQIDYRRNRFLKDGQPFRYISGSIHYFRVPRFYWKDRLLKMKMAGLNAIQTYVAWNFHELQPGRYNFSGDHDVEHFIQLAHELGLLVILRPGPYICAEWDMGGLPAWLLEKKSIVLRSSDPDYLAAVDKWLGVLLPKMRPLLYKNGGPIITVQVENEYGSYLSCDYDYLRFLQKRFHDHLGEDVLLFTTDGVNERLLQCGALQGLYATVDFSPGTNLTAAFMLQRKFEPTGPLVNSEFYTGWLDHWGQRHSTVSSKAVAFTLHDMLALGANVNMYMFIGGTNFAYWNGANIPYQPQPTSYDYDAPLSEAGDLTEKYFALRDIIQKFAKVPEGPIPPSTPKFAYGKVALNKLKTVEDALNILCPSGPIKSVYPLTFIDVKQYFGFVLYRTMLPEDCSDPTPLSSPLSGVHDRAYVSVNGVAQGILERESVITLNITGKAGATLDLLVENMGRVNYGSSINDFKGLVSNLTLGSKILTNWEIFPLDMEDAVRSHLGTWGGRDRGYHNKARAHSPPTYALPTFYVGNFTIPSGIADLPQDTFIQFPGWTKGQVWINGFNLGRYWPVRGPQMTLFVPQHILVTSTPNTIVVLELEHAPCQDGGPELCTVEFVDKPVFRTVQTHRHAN

Oryza sativa = settings: 1000 uM
[5] = molecular target: T3, Tissue alpha-L-fucosidase (Bos taurus) (UniProt Q2KIM0); settings: 1000 uM
T3 sequence (whole entry): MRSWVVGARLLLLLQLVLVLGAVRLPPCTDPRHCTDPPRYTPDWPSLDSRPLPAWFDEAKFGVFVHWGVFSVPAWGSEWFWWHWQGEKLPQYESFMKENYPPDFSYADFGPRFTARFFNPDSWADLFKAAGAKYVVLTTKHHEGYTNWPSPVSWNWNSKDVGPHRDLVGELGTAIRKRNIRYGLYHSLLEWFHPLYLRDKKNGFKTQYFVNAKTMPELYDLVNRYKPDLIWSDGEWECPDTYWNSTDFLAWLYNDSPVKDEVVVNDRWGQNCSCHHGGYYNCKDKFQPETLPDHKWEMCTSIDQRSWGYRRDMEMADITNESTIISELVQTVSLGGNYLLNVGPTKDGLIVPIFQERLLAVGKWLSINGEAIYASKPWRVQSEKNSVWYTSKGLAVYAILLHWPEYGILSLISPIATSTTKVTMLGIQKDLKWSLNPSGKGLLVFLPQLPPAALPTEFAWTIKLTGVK

[6] = molecular target: T1, Sucrase-isomaltase, intestinal; test: Inhibition of rat intestinal sucrase assessed as release of D-glucose at by spectrophotometry
[7] = Inhibition of almond beta-glucosidase assessed as production of p-nitrophenol using p-nitrophenyl glycoside as substrate by spectrophotometry
[8] = Inhibition of rice alpha-glucosidase assessed as production of D-glucose using maltose as substrate after 10 to 30 mins by spectrophotometry; set-up: species or system Oryza sativa; summary of the method: as §2
[9] = molecular target: T4, Tissue alpha-L-fucosidase (Bos taurus, UniProt Q2KIM0); test: Inhibition of bovine epididymis alpha-L-fucosidase assessed as production of p-nitrophenol by spectrophotometry
T4 sequence (Q2KIM0 whole entry): T3 sequence (whole entry)
Summary of the method: (§3)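 Commercial enzymes were assayed at their own optimum pH: bovine epididymis α-L-fucosidase pH 5.5, bovine liver β-galactosidase pH 6.8, coffee bean α-galactosidase pH 6.5. Reactions contained 2 mM of the matching p-nitrophenyl glycoside plus enzyme. They were stopped with 400 mM Na2CO3, and released p-nitrophenol was read at 400 nm.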

[10] = molecular target: Sucrase-isomaltase, intestinal (Rattus norvegicus) (UniProt P23739); settings: 1000 uM
Chain of Sucrase-isomaltase, intestinal (Rattus norvegicus) (P23739 1-1013 limits assumed): as the sequence (P23739 1-1013 limits assumed) above
Chain of Sucrase-isomaltase, intestinal (Rattus norvegicus) (P23739 1014-1841 limits assumed): as the sequence (P23739 1014-1841 limits assumed) above

Prunus dulcis = settings: 1000 uM
[11] = molecular target: T5, Lysosomal acid glucosylceramidase (Homo sapiens) (UniProt P04062); settings: 1000 uM
T5 sequence (whole entry): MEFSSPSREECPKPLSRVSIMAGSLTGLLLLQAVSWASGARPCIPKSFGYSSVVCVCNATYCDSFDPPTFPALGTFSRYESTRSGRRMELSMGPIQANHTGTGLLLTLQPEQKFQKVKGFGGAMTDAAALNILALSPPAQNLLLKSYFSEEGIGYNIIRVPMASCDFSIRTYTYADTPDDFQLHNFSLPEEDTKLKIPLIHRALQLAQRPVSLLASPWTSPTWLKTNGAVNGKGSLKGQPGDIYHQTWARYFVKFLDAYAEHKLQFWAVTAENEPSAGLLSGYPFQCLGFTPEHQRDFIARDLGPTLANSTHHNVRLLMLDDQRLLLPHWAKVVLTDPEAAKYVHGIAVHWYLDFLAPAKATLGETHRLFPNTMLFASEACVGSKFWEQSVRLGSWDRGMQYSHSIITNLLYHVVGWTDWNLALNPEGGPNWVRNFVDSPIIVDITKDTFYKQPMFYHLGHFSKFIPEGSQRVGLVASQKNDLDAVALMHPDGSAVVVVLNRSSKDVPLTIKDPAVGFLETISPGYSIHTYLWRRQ

[12] = molecular target: T6, Glucosylceramidase (Bos taurus) (UniProt Q2KHZ8); test: Inhibition of bovine liver beta-glucosidase assessed as production of p-nitrophenol using p-nitrophenyl glycoside as substrate at 1000 uM by spectrophotometry
T6 sequence (whole entry): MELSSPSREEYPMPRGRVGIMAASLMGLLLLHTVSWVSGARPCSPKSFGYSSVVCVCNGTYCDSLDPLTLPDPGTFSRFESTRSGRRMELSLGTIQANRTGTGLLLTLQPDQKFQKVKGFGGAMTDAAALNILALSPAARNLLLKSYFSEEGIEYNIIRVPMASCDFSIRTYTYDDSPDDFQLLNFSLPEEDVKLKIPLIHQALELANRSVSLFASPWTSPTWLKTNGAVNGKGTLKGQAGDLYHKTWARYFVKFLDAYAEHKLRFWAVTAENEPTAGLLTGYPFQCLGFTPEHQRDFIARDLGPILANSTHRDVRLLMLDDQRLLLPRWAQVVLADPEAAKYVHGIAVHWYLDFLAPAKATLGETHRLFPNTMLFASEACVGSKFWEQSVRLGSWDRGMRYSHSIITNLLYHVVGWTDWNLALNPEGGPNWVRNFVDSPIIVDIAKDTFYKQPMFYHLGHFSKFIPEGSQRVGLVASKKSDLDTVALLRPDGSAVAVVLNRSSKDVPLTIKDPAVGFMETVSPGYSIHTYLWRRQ

[13] = Inhibition of coffee beans alpha-galactosidase assessed as production of p-nitrophenol by spectrophotometry; set-up: species or system Coffea; summary of the method: as §3
[14] = molecular target: T7, Beta-galactosidase (Bos taurus) (UniProt Q58D55); test: Inhibition of bovine liver beta-galactosidase assessed as production of p-nitrophenol at 1000 uM by spectrophotometry; summary of the method: as §1
T7 sequence (whole entry): T2 sequence (Q58D55 whole entry)

Rattus norvegicus [15] = species: Rattus norvegicus; settings: 1000 uM
[16] = molecular target: Sucrase-isomaltase, intestinal (Rattus norvegicus) (UniProt P23739); settings: 1000 uM; remark: listed apart in the source
Rattus norvegicus [17] = species: Rattus norvegicus; test: Inhibition of rat intestinal cellobiase assessed as production of p-nitrophenol at 1000 uM by spectrophotometry
[18] = molecular target: Lactase/phlorizin hydrolase (Rattus norvegicus) (UniProt Q02401); settings: 1000 uM
Chain of Lactase/phlorizin hydrolase (Rattus norvegicus) (Q02401 868-1928 limits assumed): as the sequence (Q02401 868-1928 limits assumed) above

[19] = Inhibition of rice alpha-glucosidase; set-up: species or system Oryza sativa; summary of the method: as §2
[20] = Inhibition of rat intestinal maltase; summary of the method: as §2

| inhibition (Coffea) | IC50 [1] | inhibition (Canavalia ensiformis) | inhibition (Helix pomatia) | inhibition (Penicillium decumbens) | IC50 [2] | IC50 [4] | inhibition (Oryza sativa) | inhibition [5] | IC50 [6] | IC50 [7] | IC50 [8] | inhibition [10] | inhibition (Prunus dulcis) | inhibition [11] | inhibition [12] | IC50 [13] | inhibition (Rattus norvegicus [15]) | inhibition [16] | Compound | also measured |
| --- | --- | --- | --- | --- | --- | --- | --- | --- | --- | --- | --- | --- | --- | --- | --- | --- | --- | --- | --- | --- |
| < 50% | 0.12 µM | < 50% | < 50% | < 50% | 653 µM | 0.3 µM | < 50% | < 50% | 531 µM | 0.98 µM | – | – | – | – | – | – | – | – | OC[C@H]1CNC[C@@H](O)[C@@H]1O [AFEGOSTAT] | IC50 [3]: 290 µM; IC50 (Beta-galactosidase): 3.6 µM |
| < 50% | 122 µM | < 50% | < 50% | < 50% | 357 µM | 809 µM | – | – | 225 µM | – | 188 µM | < 50% | < 50% | < 50% | < 50% | – | – | – | OC[C@@H]1NCC[C@@H](O)[C@H]1O | IC50 [9]: 260 µM |
| – | – | < 50% | < 50% | < 50% | 0.65 µM | 327 µM | – | – | – | 80 µM | 0.03 µM | – | – | – | < 50% | 880 µM | – | – | OC[C@H]1NC[C@H](O)[C@@H](O)[C@@H]1O [DUVOGLUSTAT] | – |
| – | 90 µM | < 50% | < 50% | < 50% | – | 607 µM | < 50% | < 50% | – | 983 µM | – | < 50% | – | < 50% | < 50% | 450 µM | < 50% | < 50% | OC[C@@H]1CNC[C@H](O)[C@@H]1O | inhibition [14]: < 50% |
| – | 0.51 µM | < 50% | < 50% | < 50% | – | 4.5 µM | < 50% | < 50% | – | 3.2 µM | – | < 50% | – | – | – | 144 µM | < 50% | < 50% | OC[C@H]1CNC[C@@H](O)[C@H]1O | IC50 (Beta-galactosidase): 21 µM |
| < 50% | – | < 50% | < 50% | < 50% | 113 µM | – | – | < 50% | 34 µM | – | 320 µM | – | < 50% | – | – | – | – | – | OC[C@H]1NCC[C@@H](O)[C@@H]1O [FAGOMINE] | inhibition (Rattus norvegicus [17]): < 50%; IC50 [3]: 37 µM; inhibition [18]: < 50% |
| – | – | < 50% | < 50% | < 50% | – | – | < 50% | < 50% | – | – | – | < 50% | < 50% | < 50% | < 50% | 8 µM | < 50% | < 50% | OC[C@H]1NCC[C@@H](O)[C@H]1O | inhibition (Rattus norvegicus [17]): < 50%; inhibition [14]: < 50%; inhibition [18]: < 50% |
| – | – | – | – | – | – | – | – | – | – | – | – | – | – | – | – | – | – | – | OCC1(O)CNC[C@H]1O (single isomer, unassigned) | Ki [19]: 4 µM; Ki [20]: 6 µM |
